Sampled rows, rich in hits. Any-hit rate of the full collection: about 4.9%.
NPY-Y1 PAM-ag – potentiators or agonists of human neuropeptide Y receptor Y1; actives 0.37% (n = 220,000); AID 1304; P25929; activation, % at 3.6 µM; NPY-Y1 expressing cells, potentiator/agonist activation; in the data active means activation above about 33%, passing the limit was not always enough;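 further: cells stimulated with NPY at EC10 then isoproterenol at EC100; 0% = low agonist plus stimulus and 100% = saturating agonist plus stimulus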
Target sequence (P25929 whole entry, looked up): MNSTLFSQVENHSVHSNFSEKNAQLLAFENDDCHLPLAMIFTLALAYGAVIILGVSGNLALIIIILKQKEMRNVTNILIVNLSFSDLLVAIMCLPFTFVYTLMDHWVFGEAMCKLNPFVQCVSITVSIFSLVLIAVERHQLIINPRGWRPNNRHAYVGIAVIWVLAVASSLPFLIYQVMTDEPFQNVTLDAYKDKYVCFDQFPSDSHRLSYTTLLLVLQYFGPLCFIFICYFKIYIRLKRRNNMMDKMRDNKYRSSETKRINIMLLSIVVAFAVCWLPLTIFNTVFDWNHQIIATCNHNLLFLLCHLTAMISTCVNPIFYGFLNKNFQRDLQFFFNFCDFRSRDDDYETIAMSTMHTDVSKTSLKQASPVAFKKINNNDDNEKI
NPY-Y1 antag – blocks the human neuropeptide Y Y1 receptor. actives 1% (n = 200,000). HEK293-CNG Y1 cells, membrane potential fluorescence; NPY at EC95, then isoproterenol. inhibition, % at 3.6 µM. P25929;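 active means inhibition above the campaign mean inhibition of all tested compounds plus 3 SD, cut at about 20% in these data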;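 further: 0% = DMSO wells given NPY plus isoproterenol and 100% = isoproterenol alone without NPY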
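System: HEK293 cells with Y1 receptor plus CNG channel / Probe or stimulus: NPY 25 nM then isoproterenol 1 µM plus Ro 20-1724 25 µM / Compound: one concentration, 3.6 µM, in 0.4% DMSO / Schedule: compound incubation 1 h at room temperature, readout 45 min post-stimulation / Measured by: membrane potential fluorescence / Read-out: % inhibition of NPY effect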
RAM inhibit – blocks the yeast RAM network. S. cerevisiae dse1pr::URA3 reporter, 5-FOA growth OD615, 2 d; analog-sensitive cbk1-as2 kinase mutant strain. inhibition, % at 50 µM. actives 1.8% (n = 190,000);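 active means inhibition above a set limit, 3 SD over mean compound inhibition, cut at about 8.4% in these data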;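 further: 0% = DMSO-only wells with no growth and 100% = 10 µM 1-NA-PP1 full growth; inhibition rescues growth on 5-FOA so higher OD means more RAM inhibition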
NPY2 pot ag – potentiators or agonists of human neuropeptide Y receptor Y2 | P49146 | cells expressing NPY-Y2, potentiator/agonist read-out | activation, % at 3.6 µM | actives 0.45% (n = 220,000); in the data active means activation above about 27%;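 further: cells stimulated with NPY near EC25 plus isoproterenol at EC100; 0% = vehicle plus submaximal agonist and 100% = vehicle plus saturating agonist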
WT yeast gro inh – growth inhibition of WT yeast, mitochondrial fusion screen; mitochondrial fusion phenotypic screen, WT strain; inhibition, % at 10 µM; actives 2.1% (n = 190,000); AID 1362; in the data active means inhibition above about 58%; tested in S. cerevisiae
NPY Y2 blocker – blocks the human neuropeptide Y Y2 receptor; P49146; NPY-Y2 expressing cells, antagonist mode; inhibition, % at 2.7 µM; actives 0.99% (n = 140,000); AID 793; in the data active means inhibition above about 17%;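 further: 0% = vehicle with agonist challenge and 100% = reference antagonist with challenge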
The depositor's hits bear a star; nt = not tested or not shown.

SMILES	NPY-Y1 PAM-ag	NPY-Y1 antag	RAM inhibit	NPY2 pot ag	WT yeast gro inh	NPY Y2 blocker
COCN(C#N)c1nc(N(C)C)nc(N(C)C)n1	5	4	-1	0	4	nt
Cc1ccc(NC(=O)CSc2nccn2Cc2ccccc2)cc1C	-8	1	2	-15	2	3
Cc1cccnc1NC(=O)/C=C/c1ccc2c(c1)OCO2	-1	0	-1	-1	1	8
Cc1ccccc1N(CC(=O)NC1CCCC1)C(=O)c1oc(C(C)(C)C)cc1C	13	15	3	14	5	10
COc1ccc(OC)c(C2C(C#N)=C(N)Oc3cc(N)ccc32)c1 (configuration not stated)	-3	2	0	-3	23	3
Cc1ccc(CN=Cc2[nH]c3ccc(Br)c(Cl)c3c2O)cc1	9	2	0	12	64*	0
O=c1[nH]c2c(Br)cnc([N+](=O)[O-])c2[nH]1	-13	nt	nt	4	nt	nt
Cc1ccc(C(=O)O/N=C2\CCCc3ccccc32)cc1	-5	2	3	-20	5	10
CCCCn1c(=N)n(CC(O)COc2ccc(C)cc2)c2ccccc21 (configuration not stated)	-32	61*	0	-16	13	47*
O=C(NC1CCCCC1)N1CCSC1=Nc1ccccc1	27	-9	0	12	60*	3
CCN1CCN(c2nc3sc4c(c3c3ncnn23)CC(C)CC4)CC1 (configuration not stated)	-68	14	4	-31	-15	10
C/C(=N\NC(=O)CCc1c(C)n[nH]c1C)c1ccc([N+](=O)[O-])cc1	17	nt	nt	10	nt	nt
CCCCCCCc1ccc(-c2ccc(O)cc2)nc1	8	-2	-1	-2	74*	nt
Cc1cccc(-n2ncc3c(N4CCCC4)ncnc32)c1	16	3	0	4	-17	0
Cc1ccc(S(=O)(=O)Nc2ccc(N3CCOCC3)nc2)cc1	-11	1	2	-22	7	nt
Cc1cc(C(C)(C)C)oc1C(=O)N(CC(=O)NC1CCCC1)Cc1ccccc1Cl	-31	26*	1	-20	64*	27*
O=Cc1cc2ccccc2nc1SCc1ccc(Cl)c(Cl)c1	2	6	8.6*	0	19	1
CCCc1sc(N/N=C/c2ccccn2)nc1-c1ccc(Br)cc1	-3	-6	2	-32	65*	3
CC(=O)Nc1sc(N/N=C/c2ccccc2)nc1-c1ccc(C)cc1	7	nt	nt	11	nt	nt
O=C(N/N=C/C(Br)=C/c1ccccc1)NC1CCCCC1	-8	2	0	-13	90*	nt
O=C(CNCc1ccccc1)Nc1ccc(Oc2ccccc2)cc1	-32	17	11*	-36	42	nt
Cc1ccc(S(=O)(=O)CCSc2nc(C)cc(C(F)(F)F)c2C#N)cc1	-24	17	10*	-2	16	4
CCC(CC)c1nn2c(N)c(/C=C3\C(C)=Nc4ccccc43)c(=O)nc2s1	88*	nt	nt	51*	nt	nt
O=C(O/N=C/C1=C(Cl)c2ccccc2CC1)c1ccc(F)cc1	-2	-5	9.5*	-8	1	-2
CC(C)(C)c1ccc(CN2C3=NCCCN3c3ccccc32)cc1	-63	25*	1	-35	20	20*
SMILES	NPY-Y1 PAM-ag	NPY-Y1 antag	RAM inhibit	NPY2 pot ag	WT yeast gro inh	NPY Y2 blocker
CC1/C(=N/O)CC(c2ccccc2)N(C)C1c1ccccc1 (configuration not stated)	24	1	0	-1	98*	3
CNS(=O)(=O)c1cnccc1N1CCN(c2cccc(Cl)c2)CC1	-8	-1	2	-8	1	1
N#C/C(=C\c1ccccc1C(F)(F)F)C(=O)Nc1ccccc1	-22	10	2	-1	17	0
Cn1nc(C(F)(F)F)c(-c2cccc(C(F)(F)F)c2)c1NC(=O)c1ccco1	0	nt	nt	-11	nt	nt
CC(C)(C)C1CCc2sc(-c3nnc(CCl)o3)cc2C1 (configuration not stated)	9	-1	5	6	68*	nt
COc1ccc(C(=O)c2coc3ccc(O)c(CN4CCCCC4)c23)cc1	-87	20*	1	-34	11	25*
Nc1ccccc1-c1ccccc1N	3	-6	3	0	-8	nt
O=C(CCn1c(=O)c2sccc2n(CC(=O)OCc2ccccc2)c1=O)NCc1ccccc1	-7	11	11*	2	6	1
CCOC(=O)/C=C1\NC(C)(C)Cc2cc(OC)c(OC)cc21	4	-3	2	-19	8	0
COc1ccc2c(c1)C1=C(CC2)C(c2ccc(C)cc2)NC(=S)N1 (configuration not stated)	2	-1	2	9	80*	nt
CC1CCN(C(=O)CCc2ccc(Oc3cc([N+](=O)[O-])cc([N+](=O)[O-])c3)cc2)CC1	-47	7	5	-15	65*	6
S=c1nc2ccccc2c2nc(-c3ccccc3)[nH]n12	-9	3	1	-2	71*	0
O=C(COC(=O)Cn1cnc2ccccc2c1=O)NCCC1=CCCCC1	-6	1	1	4	14	1
Cc1ccc(CSc2ccc3nnc(-c4cccnc4)n3n2)cc1	0	-1	2	2	10	9
C(#Cc1ccccc1)C[N+]1(CC#Cc2ccccc2)CCCCC1	-15	10	1	3	-4	nt
Cc1ccc(CC(=O)c2ccc(Cl)cc2)cc1	4	nt	nt	13	nt	nt
CC1CCc2sc3nc(NCc4ccco4)n4ncnc4c3c2C1 (configuration not stated)	-16	7	3	-6	82*	6
O=C(NC(Cc1c[nH]c2ccccc12)C(=O)N/N=C/c1ccc(Cl)cc1)c1cccs1 (configuration not stated)	21	-7	1	21	-3	nt
CC1(C)CC(NC(=O)c2cccc3ccccc23)CC(C)(C)N1	8	7	1	-14	-23	5
COc1ccc(CN(C#N)c2nc(SC)nc(N(C)C)n2)cc1	-36	12	11*	-22	29	12
Cc1cccc(N2C(=O)CC(SC(=Nc3ccccc3)Nc3ccccc3)C2=O)c1 (configuration not stated)	28	-5	1	9	24	-4
CCS(=O)(=O)c1ccc2oc(SCC(=O)NCCc3ccc(F)cc3)nc2c1	-5	6	1	13	3	nt

Source: PubChem BioAssay (several laboratories)
